Consider 34 compounds from ChEMBL document CHEMBL2385035 (J Med Chem, 2013).

The nature of data set [1]: Apparent permeability in MDCK cells expressing MDR1 at 3 uM after 60 mins by LC-MS/MS analysis. In kind it is ADME, cell-based, Canis lupus familiaris. The following applies: dog.
The target of data set [2] is T1, Ileal sodium/bile acid cotransporter (Homo sapiens, UniProt Q12908).
T1 sequence (Q12908 whole entry): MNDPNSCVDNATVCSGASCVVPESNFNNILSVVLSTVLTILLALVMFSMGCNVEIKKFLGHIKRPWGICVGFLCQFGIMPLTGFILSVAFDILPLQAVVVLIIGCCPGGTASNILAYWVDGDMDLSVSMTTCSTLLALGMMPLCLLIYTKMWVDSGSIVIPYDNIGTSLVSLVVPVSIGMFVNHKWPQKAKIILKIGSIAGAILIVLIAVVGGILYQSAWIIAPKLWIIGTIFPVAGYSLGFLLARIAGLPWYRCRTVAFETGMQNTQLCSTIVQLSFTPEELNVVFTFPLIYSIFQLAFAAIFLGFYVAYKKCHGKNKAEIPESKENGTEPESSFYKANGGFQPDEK
In words: Inhibition of human ASBT expressed in HEK293 cells assessed as inhibition of [3H]-taurocholate uptake after 90 mins by scintillation counting analysis. The class given is cell-based.

Data set [3] relates to Mus musculus. In words: In vivo inhibition of ASBT in C57BL/6J mouse assessed as increase in fecal bile acid excretion measured for 24 hrs relative to 264W94. The class given is functional, Feces. Further details: concentration or dose not given beside the values.
In data set [4] the test system is Mus musculus. In words: In vivo inhibition of ASBT in C57BL/6J mouse assessed as increase in fecal bile acid excretion measured for 24 hrs. The class given is functional. As to conditions: Feces.
Data set [5] in a line: Drug recovery in Sprague-Dawley rat feces at 10 mg/kg, po. As to conditions: read-out: Drug recovery. Further details: dose 10 mg/kg, route oral. The class given is ADME, organism-based.
The nature of data set [6]: Half life in Sprague-Dawley rat intestine at 10 mg/kg, po. The class given is ADME, organism-based. Further details: dose 10 mg/kg, route oral.
Data set [7] can be described thus: Cmax in Sprague-Dawley rat portal vein blood at 10 mg/kg, po. Further details: dose 10 mg/kg, route oral. The class given is ADME, organism-based. The method, boiled down:
(§1)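 Fed male SD rats given a single oral gavage dose of 10 mg/kg. Maximum parent drug concentration measured in portal vein blood and in systemic blood.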

A short description of data set [8]: Cmax in Sprague-Dawley rat systemic blood at 10 mg/kg, po. In kind it is ADME, organism-based. Further details: dose 10 mg/kg, route oral. The method, boiled down:
as §1

For orientation: Papp means the rate of passage across a membrane or cell layer, normalised by area and donor concentration. As a reminder, the IC50 is the concentration that gives 50% inhibition. Regarding `CCCC[C@]1(CC)CS(=O)(=O)c2cc(OCCCC(=O)O)c(OC)cc2[C@@H](c2ccccc2)N1`, the Papp at 1 h, 3 µM in data set [1] was found to be 30.3 ×10⁻⁶ cm/s. Besides, the concentration for half-maximal inhibition (IC50) in data set [2] came to 13 nM.
As a reminder, the ED50 is the midpoint of the dose-response relation. What is called half-life is the time in which the quantity being followed falls by half. Broadly, the Cmax is the maximum level reached in the sampled fluid or tissue. For the compound `CCCC[C@]1(CC)CS(=O)(=O)c2cc(CN[C@@H](CO)C(=O)O)c(OC)cc2[C@@H](c2ccccc2)N1`, the Efficacy in the data set with Mus musculus [3] amounted to 47%. The ED50 in the data set with Mus musculus [4] was 0.012 mg/kg. In data set [5], the dose excreted amounted to 63%. The same compound gave a half-life in data set [6] of 8 h. Besides, the Cmax in data set [7] was 12 ng/mL; in data set [8] it was 24 ng/mL. For the same compound, in data set [1], the apparent permeability (Papp) at 1 h, 3 µM was determined as 0.5 ×10⁻⁶ cm/s.
Consider `CCCC[C@]1(CC)CS(=O)(=O)c2cc(CN(CP(=O)(O)O)CP(=O)(O)O)c(OC)cc2[C@@H](c2ccccc2)N1`, for which, in data set [2], the half-maximal inhibitory concentration (IC50) is more than 3000 nM.
Turning to `CCCC[C@]1(CC)CS(=O)(=O)c2cc(CCP(=O)(O)O)c(OC)cc2[C@@H](c2ccccc2)N1`, the apparent permeability coefficient (Papp) at 1 h, 3 µM in data set [1] is 1.2 ×10⁻⁶ cm/s.
`CCCC[C@]1(CC)CS(=O)(=O)c2cc(CN(C)CCC(=O)O)c(OC)cc2[C@@H](c2ccccc2)N1`: in data set [2], the IC50 came out at 367 nM.
With `CCCC[C@]1(CC)CS(=O)(=O)c2cc(CCCS(=O)(=O)O)c(OC)cc2[C@@H](c2ccccc2)N1`, the Papp at 1 h, 3 µM in data set [1] was 0.7 ×10⁻⁶ cm/s.
Take `CCCC[C@]1(CC)CS(=O)(=O)c2cc(CNC(=O)CS(=O)(=O)O)c(OC)cc2[C@@H](c2ccccc2)N1`: the Cmax is 122 ng/mL in data set [7] and 26 ng/mL in data set [8]. In addition, the Papp at 1 h, 3 µM in data set [1] stood at 1.9 ×10⁻⁶ cm/s.
Consider `CCCC[C@]1(CC)CS(=O)(=O)c2cc(C(=O)NCCS(=O)(=O)O)c(OC)cc2[C@@H](c2ccccc2)N1`, for which the figures for the Cmax in data set [7] and in data set [8] were 132 ng/mL and 38 ng/mL, respectively. Further, the Papp at 1 h, 3 µM in data set [1] is 0.4 ×10⁻⁶ cm/s.
Turning to `CCCC[C@]1(CC)CS(=O)(=O)c2cc(OCCCP(=O)(O)O)c(OC)cc2[C@@H](c2ccccc2)N1`, the values for the highest concentration (Cmax) in data set [7] and in data set [8] were 260 ng/mL and 7 ng/mL, respectively. The apparent permeability (Papp) at 1 h, 3 µM in data set [1] was 1 ×10⁻⁶ cm/s. Besides, the IC50 in data set [2] is 133 nM.
With `CCCC[C@]1(CC)CS(=O)(=O)c2cc(CN(CC(=O)O)CC(=O)O)c(OC)cc2[C@@H](c2ccccc2)N1`, the Cmax in data set [7] was 56 ng/mL; in data set [8], 43 ng/mL. In addition, in data set [1], the Papp at 1 h, 3 µM worked out at 0.4 ×10⁻⁶ cm/s. In addition, in data set [2], the IC50 came to 245 nM.
Consider `CCCC[C@]1(CC)CS(=O)(=O)c2cc(CCC(=O)NCC(=O)O)c(OC)cc2[C@@H](c2ccccc2)N1`, for which the apparent permeability coefficient (Papp) at 1 h, 3 µM in data set [1] is 1.2 ×10⁻⁶ cm/s.
Take `CCCC[C@]1(CC)CS(=O)(=O)c2cc(OCCS(=O)(=O)O)c(OC)cc2[C@@H](c2ccccc2)N1`: the highest concentration (Cmax) in data set [7] is 220 ng/mL; in data set [8], 7 ng/mL. In data set [1], the Papp at 1 h, 3 µM was 1.2 ×10⁻⁶ cm/s. Moreover, in data set [2], the half-inhibitory concentration (IC50) was found to be 4 nM.
On the same counts, the results for `CCCC[C@]1(CC)CS(=O)(=O)c2cc(OCCCS(=O)(=O)O)c(OC)cc2[C@@H](c2ccccc2)N1` are 289 ng/mL, 1 ng/mL, 0.8 ×10⁻⁶ cm/s and 50 nM.
In the case of `CCCC[C@]1(CC)CS(=O)(=O)c2cc(CNC(=O)CP(=O)(O)O)c(OC)cc2[C@@H](c2ccccc2)N1`, the Papp at 1 h, 3 µM in data set [1] amounted to 0.3 ×10⁻⁶ cm/s.
Turning to `CCCC[C@]1(CC)CS(=O)(=O)c2cc(OCCP(=O)(O)O)c(OC)cc2[C@@H](c2ccccc2)N1`, the results for the Cmax in data set [7] and in data set [8] were 82 ng/mL and 16 ng/mL, respectively. Also, in data set [1], the Papp at 1 h, 3 µM stood at 0.8 ×10⁻⁶ cm/s. Moreover, in data set [2], the IC50 amounted to 44 nM.
For `CCCC[C@]1(CC)CS(=O)(=O)c2cc(CCC(=O)O)c(OC)cc2[C@@H](c2ccccc2)N1`, the apparent permeability (Papp) at 1 h, 3 µM in data set [1] turned out to be 38.3 ×10⁻⁶ cm/s.
For `CCCC[C@]1(CC)CS(=O)(=O)c2cc(C(=O)NCS(=O)(=O)O)c(OC)cc2[C@@H](c2ccccc2)N1`, the maximum concentration (Cmax) in data set [7] is 92 ng/mL; in data set [8] it was 4 ng/mL. Moreover, the Papp at 1 h, 3 µM in data set [1] came out at 0.7 ×10⁻⁶ cm/s.
For the compound `CCCC[C@]1(CC)CS(=O)(=O)c2cc(CN[C@H](CC(=O)O)C(=O)O)c(OC)cc2[C@@H](c2ccccc2)N1`, the Efficacy in the data set with Mus musculus [3] is on record as 70%. The ED50 with Mus musculus [4] is more than 1 mg/kg. For the same compound, in data set [5], the dose excreted is 100%. Moreover, the maximum concentration (Cmax) in data set [7] stood at 11 ng/mL; in data set [8], 1 ng/mL. For the same compound, in data set [1], the apparent permeability coefficient (Papp) at 1 h, 3 µM came out at 0.7 ×10⁻⁶ cm/s.
Consider `CCCC[C@]1(CC)CS(=O)(=O)c2cc(CN3CCC[C@H]3C(=O)O)c(OC)cc2[C@@H](c2ccccc2)N1`, for which the IC50 in data set [2] was more than 3000 nM.
As to `CCCC[C@]1(CC)CS(=O)(=O)c2cc(C(CC(=O)O)CC(=O)O)c(OC)cc2[C@@H](c2ccccc2)N1`, the Cmax in data set [7] is 333 ng/mL; in data set [8], 19 ng/mL. The apparent permeability (Papp) at 1 h, 3 µM in data set [1] turned out to be 0.5 ×10⁻⁶ cm/s. Besides, the IC50 in data set [2] is more than 3000 nM.
With `CCCC[C@]1(CC)CS(=O)(=O)c2cc(OCP(=O)(O)O)c(OC)cc2[C@@H](c2ccccc2)N1`, the IC50 in data set [2] came to 900 nM.
Consider `CCCC[C@]1(CC)CS(=O)(=O)c2cc(CN(CCS(=O)(=O)O)CCS(=O)(=O)O)c(OC)cc2[C@@H](c2ccccc2)N1`, for which the apparent permeability coefficient (Papp) at 1 h, 3 µM in data set [1] amounted to 0.8 ×10⁻⁶ cm/s.
Regarding `CCCC[C@]1(CC)CS(=O)(=O)c2cc(OCC(=O)O)c(OC)cc2[C@@H](c2ccccc2)N1`, the figures for the Cmax in data set [7] and in data set [8] were 1460 ng/mL and 26 ng/mL, respectively. Besides, the Papp at 1 h, 3 µM in data set [1] was found to be 1 ×10⁻⁶ cm/s. In addition, the IC50 in data set [2] stood at 34 nM.
For the compound `CCCC[C@]1(CC)CS(=O)(=O)c2cc(CN(C)CC(=O)O)c(OC)cc2[C@@H](c2ccccc2)N1`, the Cmax in data set [7] came to 224 ng/mL; in data set [8], 1 ng/mL. Moreover, the Papp at 1 h, 3 µM in data set [1] was 1 ×10⁻⁶ cm/s.
For `CCCC[C@]1(CC)CS(=O)(=O)c2cc(CCC(=O)NCS(=O)(=O)O)c(OC)cc2[C@@H](c2ccccc2)N1`, in data set [1], the apparent permeability (Papp) at 1 h, 3 µM was 0.7 ×10⁻⁶ cm/s.
`CCCC[C@]1(CC)CS(=O)(=O)c2cc(CCCC(=O)O)c(OC)cc2[C@@H](c2ccccc2)N1`: in data set [1], the apparent permeability coefficient (Papp) at 1 h, 3 µM worked out at 34.2 ×10⁻⁶ cm/s.
As for `CCCC[C@]1(CC)CS(=O)(=O)c2cc(C(=O)NCC(C)(C)C(=O)O)c(OC)cc2[C@@H](c2ccccc2)N1`, the Papp at 1 h, 3 µM in data set [1] was determined as 4.3 ×10⁻⁶ cm/s.
Turning to `CCCC[C@]1(CC)CS(=O)(=O)c2cc(CNCP(=O)(O)O)c(OC)cc2[C@@H](c2ccccc2)N1`, the half-maximal inhibitory concentration (IC50) in data set [2] is more than 3000 nM.
Still for that read-out and setting: under `CCCC[C@]1(CC)CS(=O)(=O)c2cc(CNC(=O)CNC(CC(=O)O)CC(=O)O)c(OC)cc2[C@@H](c2ccccc2)N1` stands more than 3000 nM; under `CCCC[C@]1(CC)CS(=O)(=O)c2cc(CCC(=O)NC(CC(=O)O)CC(=O)O)c(OC)cc2[C@@H](c2ccccc2)N1`, more than 3000 nM.
On to `CCCC[C@]1(CC)CS(=O)(=O)c2cc(CN[C@@H](CC(=O)O)C(=O)O)c(OC)cc2[C@@H](c2ccccc2)N1`, for which the Cmax in data set [7] worked out at 93 ng/mL; in data set [8], 1 ng/mL. Also, the apparent permeability (Papp) at 1 h, 3 µM in data set [1] is 0.6 ×10⁻⁶ cm/s.
Turning to `CCCC[C@]1(CC)CS(=O)(=O)c2cc(CCCP(=O)(O)O)c(OC)cc2[C@@H](c2ccccc2)N1`, in data set [1], the apparent permeability coefficient (Papp) at 1 h, 3 µM came out at 0.7 ×10⁻⁶ cm/s.
Take `CCCC[C@]1(CC)CS(=O)(=O)c2cc(CS(=O)(=O)O)c(OC)cc2[C@@H](c2ccccc2)N1`: the values for the Cmax in data set [7] and in data set [8] were 170 ng/mL and 3 ng/mL, respectively. In addition, in data set [1], the Papp at 1 h, 3 µM was determined as 0.9 ×10⁻⁶ cm/s.
As to `CCCC[C@]1(CC)CS(=O)(=O)c2cc(CNC(=O)C(=O)O)c(OC)cc2[C@@H](c2ccccc2)N1`, in data set [7], the highest concentration (Cmax) was 87 ng/mL.
